Test results: paper PMC11840771 (ACS Omega, 2025)
Read-outs that look alike come from different tables or passages of the source.

Columns and labels:
[1] = target: T1, HER2-TK (Homo sapiens, UniProt P04626); assay: SPR kinetic analysis of binding to immobilized HER2-TK
[2] = tested on: SKOV3 (HER2-positive cell); assay: MTT cell viability assay, SKOV3; type: cell-based, human; conditions: read-out: cell inhibition IC50 SKOV3 (HER2-positive cell), 72 h, mean ± SD
Outline: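 SKOV3 cells grown in DMEM at 37 °C, 5% CO2, seeded at 1 × 10^4 cells/well and left 16 h. Test compound from DMSO stock (final DMSO ≤1%) was added in complete medium, 2-fold dilutions from 100 μM, for 72 h. MTT added for 3 h at 37 °C, formazan dissolved in DMSO, read at 550/590 nm. Triplicate; IC50 by nonlinear regression.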

[3] = target: T1, HER2-TK; assay: HER2-TK inhibitory activity assay; type: biochemical
[4] = SPR, PBS pH 7.4 with 5% DMSO, mean ± SD

T1 sequence (P04626 676-1255 limits assumed): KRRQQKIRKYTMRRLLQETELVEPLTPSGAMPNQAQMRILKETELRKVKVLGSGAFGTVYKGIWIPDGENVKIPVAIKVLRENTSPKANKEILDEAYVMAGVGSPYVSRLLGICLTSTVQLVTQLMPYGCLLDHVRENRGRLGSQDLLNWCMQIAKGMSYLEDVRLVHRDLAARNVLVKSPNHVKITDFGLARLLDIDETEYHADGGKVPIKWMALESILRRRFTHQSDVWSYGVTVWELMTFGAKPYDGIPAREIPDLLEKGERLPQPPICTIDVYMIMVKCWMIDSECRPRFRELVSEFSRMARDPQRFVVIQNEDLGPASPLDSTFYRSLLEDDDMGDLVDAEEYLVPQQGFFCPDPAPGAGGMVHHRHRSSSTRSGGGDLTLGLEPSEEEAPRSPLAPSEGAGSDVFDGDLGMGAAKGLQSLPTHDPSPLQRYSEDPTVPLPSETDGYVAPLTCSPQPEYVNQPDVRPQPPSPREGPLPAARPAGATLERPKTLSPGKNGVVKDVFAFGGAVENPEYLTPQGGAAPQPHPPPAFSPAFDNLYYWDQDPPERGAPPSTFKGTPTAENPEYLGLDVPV

Compound | kd [1, 4] | IC50 [2] [µM] | Kd [1] [µM] | IC50 [3] [µM] | ka [1, 4] | kon ([1]; read-out: association rate constant (ka)) [M⁻¹ s⁻¹] | kd ([1]; SPR) | kon ([1]; pH 7.4, read-out: ka) [M⁻¹ s⁻¹]
CN(C)C/C=C/C(=O)Nc1cc2c(Nc3ccc(F)c(Cl)c3)ncnc2cc1O[C@H]1CCOC1 [Afatinib, reference compound] | 9.95 ± 0.16 10^–3/s | 8.4 ± 0.9 | – | – | – | – | – | –
C=C(C)[C@@H]1CCC(C)=C[C@H]1c1c(O)cc(CCCCC)cc1O [CBD, cannabidiol] | 6.33 ± 0.06 10^–3/s | 13.8 ± 1.7 | 6.16 ± 0.25 | 0.038 ± 0.002 | – | – | – | –
CCCCCc1cc(O)c(C/C=C(\C)CCC=C(C)C)c(O)c1 [CBG, cannabigerol] | 3.77 ± 0.02 10^–3/s | 16.6 ± 1 | 17.1 ± 0.8 | 0.0247 ± 0.0026 | 2.21 ± 0.11 10^2/(M·s) | 221 | – | –
CCCCCc1cc(O)c2c(c1)OC(C)(C)c1ccc(C)cc1-2 [CBN, cannabinol] | 3.14 ± 0.09 10^–3/s | – | 26 ± 2.97 | 0.0874 ± 0.0017 | – | – | 3.14 × 10^–3 s^–1 | 122 ± 11
CS(=O)(=O)CCNCc1ccc(-c2ccc3ncnc(Nc4ccc(OCc5cccc(F)c5)c(Cl)c4)c3c2)o1 [Lapatinib, reference compound] | – | 8 ± 1.4 | – | – | – | – | – | –
